These results are taken from ChEMBL document CHEMBL5329221, “A covalent fragment-based strategy targeting a novel cysteine to inhibit activity of mutant EGFR kinase” (RSC Med Chem, 2023).

Assay [1] concerns the target Epidermal growth factor receptor (Homo sapiens, UniProt P00533, C797S/L858R/T790M). The experiment in a line: Inhibition of N-terminal His6-tagged human EGFR L858R/T790M/C797S mutant expressed in Sf9 cells assessed as decrease in substrate phosphorylation using Ulight-JAK1 peptide as substrate incubated for 1.5 hrs in presence of ATP by TR-FRET based LANCE Ultra kinase assay. The method in brief:
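LANCE Ultra TR-FRET assay with 0.25 nM EGFR_TM, 1 µM ATP, 50 nM ULight-JAK1 peptide, 50 mM HEPES pH 7.5, 10 mM MgCl2, 5 mM MnCl2, 1 mM DTT, 0.015% Brij35, 5% DMSO, 1.5 h at 23°C. EDTA stop, Eu-anti-pTyr PT66, 1 h. Signal is the 665/620 nm ratio, normalised to no-protein controls. IC50 from a four-parameter fit, otherwise % inhibition at the top concentration.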

In assay [2] the test system is Epidermal growth factor receptor (Homo sapiens), P00533 [T790M,L858R,C797S,E865A,E866A,K867A]. The experiment in a line: Binding affinity to N-terminal His6-tagged human EGFR T790M/L858R/C797S/E865A/E866A/K867A mutant expressed in Sf9 cells at pH 7.4 assessed as covalent adduct formation incubated for 1 hrs by TOF-MS analysis.
Assay [3] has as its system Epidermal growth factor receptor (Homo sapiens), P00533 [T790M,L858R,E865A,E866A,K867A]. Description: Binding affinity to N-terminal His6-tagged human EGFR T790M/L858R/E865A/E866A/K867A mutant expressed in Sf9 cells at pH 7.4 assessed as covalent adduct formation incubated for 1 hrs by TOF-MS analysis.
The test system of assay [4] is Epidermal growth factor receptor (Homo sapiens), P00533 [T790M,L858R,C797S,E865A,E866A,K867A]. The experiment in a line: Binding affinity to N-terminal His6-tagged human EGFR T790M/L858R/C797S/E865A/E866A/K867A mutant expressed in Sf9 cells at pH 7.4 incubated for 1 hrs by TOF-MS analysis.
Assay [5] concerns the target Epidermal growth factor receptor (Homo sapiens) (UniProt P00533). Description: Binding affinity to N-terminal twin Strep-tagged human wild type EGFR (694 to 1022 residues) expressed in Sf9 cells at pH 7.4 assessed as covalent adduct formation preincubated with maleimide followed by compound addition and measured after 1 hrs by TOF-MS analysis.
Assay [6] concerns Epidermal growth factor receptor (Homo sapiens), P00533 [T790M,L858R,E865A,E866A,K867A]. The experiment in a line: Binding affinity to N-terminal His6-tagged human EGFR T790M/L858R/E865A/E866A/K867A mutant expressed in Sf9 cells at pH 7.4 assessed as covalent adduct formation preincubated with nazartinib followed by compound addition and measured after 1 hrs by TOF-MS analysis.

Assay [7] deals with Epidermal growth factor receptor (Homo sapiens), P00533 [L858R,T790M,C797S]. Description: Inhibition of N-terminal His6-tagged human EGFR L858R/T790M/C797S mutant expressed in Sf9 cells assessed as decrease in substrate phosphorylation using Ulight-JAK1 peptide as substrate at 500 uMincubated for 1.5 hrs in presence of ATP by TR-FRET based LANCE Ultra kinase assay.

Active and inactive are the calls of the source. The calls are words filed in the database; no cut-off is given here.

As to `C=CC(=O)Nc1cc(-c2ccccc2)ccn1`, the IC50 in assay [1] was 32 µM.

As for `C=CC(=O)Nc1cccc(C(C)=O)c1`, the result in assay [2] and in assay [3] was Active.

Regarding `C=CC(=O)Nc1ccccn1`, the outcome in assay [2], in assay [4] and in assay [3] was Active. Also, the result in assay [5] and in assay [6] was inactive. Further, in assay [1], the IC50 was above 500 µM. For the same molecule, the inhibition in assay [7] came to 52.3%.

Consider `C=CC(=O)Nc1cc(-c2cn(C)c3ccccc23)ccn1`, for which the IC50 in assay [1] stood at 9 µM.

Regarding `C=CC(=O)Nc1ccc2cccnc2c1`, the outcome in assay [2], in assay [4] and in assay [3] was Active. Further, the outcome in assay [5] and in assay [6] was inactive.

Take `C=CC(=O)Nc1cccc(NC(C)=O)n1`: the result in assay [2] and in assay [3] was Active.

Regarding `C=CC(=O)Nc1ccc2c(C)n(C)nc2c1`, the outcome in assay [2] and in assay [3] was Active.

`C=CC(=O)Nc1cccc(O)c1`: the result in assay [2] and in assay [3] was Active.

As for `C=CC(=O)Nc1cccc2c1ncn2C`, the result in assay [2] and in assay [3] was Active.

As for `C=CC(=O)Nc1cc(N(C)C)n2nc(C)cc2n1`, the result in assay [2] and in assay [3] was Active.

`C=CC(=O)Nc1cc2ccccn2n1`: the outcome in assay [2], in assay [4] and in assay [3] was Active. Besides, the result in assay [5] and in assay [6] was inactive.

Take `C=CC(=O)Nc1ccc[nH]c1=O`: the outcome in assay [2] and in assay [3] was Active.
